# Bioassay records (PubChem BioAssay)
# Cl transport mod – KCC2 (human) Cl- transport modulation. AID 1456. KCC2 cells, thallium flux FluoZin-2 fluorescence. B-score of Tl+ flux slope (higher = more flux/activation; lower = inhibition) at 10 µM. Q9H2X9. actives 2.2% (n = 190,000);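 active = thallium flux slope and its plate-corrected score both differing from the plate sample mean at a set confidence after two filtering rounds, in either direction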;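 note: slope of fluorescence scaled to starting intensity during 10 to 20 s after thallium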
# hERG protect – compounds protecting human hERG from proarrhythmic drug block; activation (rescue from dofetilide block), less the hit threshold, % at 10 µM; CHO-hERG, FluxOR thallium flux, dofetilide IC70 present; Q12809; AID 1511; actives 0.51% (n = 310,000);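 active = activation above the mean of controls blocked by dofetilide plus 5 SD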;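 note: thallium influx through hERG after potassium depolarization seen as dye fluorescence rise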
# KCNQ1 act – potentiates or activates the human KCNQ1 potassium channel; AID 2648; P51787; B-score at 10 µM; CHO-K1 KCNQ1, thallium flux FluxOR fluorescence; stronger effect = higher value; actives 0.35% (n = 310,000);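 active = fluorescence ratio B-score, a plate-corrected score, at least three library SD, with initial intensity B-score within 5 SD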
#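 Doses: Single concentration per compound, DMSO matched to controls | Test system: KCNQ1-transfected CHO-K1 cells | Timing: 90 min dye loading and 20 min compound exposure, both at room temperature | Measured by: Kinetic FluxOR thallium fluorescence, 10-s 1-Hz baseline, 110-s post-stimulus read | Medium: Assay buffer with matched DMSO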
# KCNK3 block – human KCNK3 channel inhibition, primary screen. O14649. CHO-KCNK3 thallium flux, FluxOR fluorescence; stronger effect = lower value. B-score at 10 µM. actives 0.84% (n = 340,000);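 active = B-score under library mean minus 4 SD, starting fluorescence ratio at most library mean plus 5 SD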;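 note: more negative B-score means stronger inhibition of thallium flux through KCNK3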
# KCNK9 inh – inhibitors of human KCNK9 two-pore domain potassium channel; HEK293 KCNK9, FluxOR thallium flux fluorescence; stronger effect = lower value; B-score at 10 µM; actives 1.2% (n = 310,000); AID 488922;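 active = ratio B-score over 3 SD below the library mean, with starting fluorescence within 5 SD of its mean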;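 note: negative B-score means less thallium flux so channel inhibition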
# Target sequence (Q9NPC2 whole entry, looked up, the tested form may be a part): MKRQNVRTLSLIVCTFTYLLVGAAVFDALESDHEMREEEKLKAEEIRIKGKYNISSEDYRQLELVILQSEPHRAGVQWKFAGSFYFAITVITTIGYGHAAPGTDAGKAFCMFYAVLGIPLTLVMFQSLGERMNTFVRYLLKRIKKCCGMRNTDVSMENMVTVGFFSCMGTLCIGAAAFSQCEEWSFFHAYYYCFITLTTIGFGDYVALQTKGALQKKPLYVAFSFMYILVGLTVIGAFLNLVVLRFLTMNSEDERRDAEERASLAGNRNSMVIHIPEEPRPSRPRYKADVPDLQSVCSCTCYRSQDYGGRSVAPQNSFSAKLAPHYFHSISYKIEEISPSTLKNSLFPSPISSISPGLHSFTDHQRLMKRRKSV
# KCNQ1 block – blocks the human KCNQ1 potassium channel; CHO-K1 KCNQ1, FluxOR thallium flux fluorescence; stronger effect = higher value; B-score at 10 µM; actives 1.3% (n = 310,000); AID 2642;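 active = compounds whose thallium flux B-score, printed positive for inhibition, exceeds three library SD while starting fluorescence stays within three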;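 note: channel opened by potassium depolarization with thallium stimulus after 20 min compound exposure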
# KCC2 sec1 – KCC2 (human) modulation, secondary assay. shares compounds with Cl transport mod. HEK293-KCC2, thallium flux, FluoZin2 fluorescence; stronger effect = higher value. normalised thallium flux (F/F0 slope) at 10 µM. actives 15% (n = 3,700);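 active = thallium flux slope above the same plate's solvent-only control mean plus 3 SD; inconclusive = the two replicate wells disagree; inactive = no significant difference from solvent-only control wells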
# KCC2 bumet counter – bumetanide-insensitive thallium flux in KCC2 cells with ouabain, counter-screen | shares compounds with Cl transport mod | HEK293-KCC2 + bumetanide/ouabain, thallium flux FluoZin2; stronger effect = higher value | normalized thallium flux at 10 µM | actives 49% (n = 3,700) | AID 1714;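 active = thallium entry rate above the same plate's blocked-transporter control wells by more than 3 SD; inconclusive = the two repeat wells disagree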;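 note: raw slope of fluorescence over initial fluorescence between 10 and 20 s after thallium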
# KCC2 sec2 – confirmation of human KCC2 transport modulators. shares compounds with Cl transport mod. HEK293-KCC2, thallium flux FluoZin2 fluorescence; actives lie on both sides; F/F0 rise rate, 10–20 s post-thallium. normalized thallium flux at 10 µM. actives 23% (n = 3,700). AID 1715;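 active = thallium flux slope more than 3 SD above or below the plate's solvent-only control mean, mostly below; inconclusive = the two repeat wells disagreed; inactive = no significant shift from solvent-only controls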;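 note: raw slope with 0.1% DMSO as baseline and bumetanide as block control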
# HEK counter1 – counter-screen for KCC2 modulators: effect in parental HEK293 cells. shares compounds with Cl transport mod. thallium flux FluoZin2, ouabain; baseline-ratio fluorescence slope, 10–20 s after thallium. thallium flux rate (normalised fluorescence) at 10 µM. actives 46% (n = 3,700). AID 1716;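 active = thallium flux rate significantly above the same plate's solvent-only control wells, beyond their mean plus 3 SD; inconclusive = the two replicate wells gave conflicting results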
# KCC2 ouabain – KCC2 (human) modulation, ouabain retest. shares compounds with Cl transport mod. HEK293-KCC2, thallium flux FluoZin2 fluorescence; bidirectional: low = inhibitor, high = activator. raw Tl+ flux slope (below DMSO = inhibition, above = activation) at 10 µM. actives 48% (n = 3,700). AID 1717;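 active = thallium flux slope beyond 3 SD from same-plate DMSO control mean in most replicates, usually higher, sometimes lower; inconclusive = repeat tests gave conflicting results; inactive = no significant difference from controls in most replicates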;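 note: slope of initial-normalized fluorescence between seconds 10 and 20 after thallium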
# HEK counter2 – counter-screen for KCC2 modulators: effect in parental HEK293 cells. shares compounds with Cl transport mod. thallium flux FluoZin-2 fluorescence slope. thallium flux slope at 10 µM. actives 33% (n = 3,700);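 active = thallium flux slope above the same plate's solvent-control mean plus 3 SD in both duplicate wells; inconclusive = duplicate wells that disagreed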;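 note: run without ouabain in cells lacking the KCC2 cotransporter; slope of fluorescence scaled to its starting value between 10 and 20 s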
# The depositor's hits bear a star; i = inactive; ? = inconclusive; · = no result given. Only some compounds are listed: those with a hit (about 4.1% of all), similar ones and a draw of the others.
SMILES,Cl transport mod,hERG protect,KCNQ1 act,KCNK3 block,KCNK9 inh,KCNQ1 block,KCC2 sec1,KCC2 bumet counter,KCC2 sec2,HEK counter1,KCC2 ouabain,HEK counter2
Cc1onc(-c2c(Cl)cccc2Cl)c1C(=O)Nc1nccs1,·,-9,i,i,i,i,·,·,·,·,·,·
Cc1nn(-c2nc3ccccc3[nH]2)c(N)c1-c1ccccc1,2.6*,-7,i,i,i,i,0.0064,0.012*,0.032,0.011*,?,0.014*
Cc1cccc(CN2CCC(n3nccc3NC(=O)CCCc3ccccc3)CC2)n1,·,-4,i,i,i,i,·,·,·,·,·,·
O=C(Cn1cccc1C(=O)c1ccccc1)NCc1ccc(F)cc1,·,-3,i,i,i,i,·,·,·,·,·,·
O=C(CSc1nnc(COc2cccc3cccnc23)o1)c1ccc(F)cc1,·,-2,i,i,i,i,0.0067,0.0052,0.033,0.0035,0.015*,0.011
CCn1cc(C2=NOC(C(=O)Nc3cc(C)nn3-c3ccccc3)C2)c(C)n1 (stereo not given),4.6*,-8,i,i,i,i,0.011,?,0.034,0.0082,0.022,0.011
O=[N+]([O-])c1ccc(-c2ccc(/C=N/Nc3nc(N4CCCCC4)nc(N4CCCCC4)n3)o2)cc1,0.63,-7,i,i,i,i,·,·,·,·,·,·
COc1ccc(CCNCC(O)COc2c(C)cccc2C)cc1OC (stereo not given),·,-8,i,i,i,i,·,·,·,·,·,·
O=C(Nc1ccccc1Br)C(=O)N1CCCC1,-0.38,-6,i,i,i,i,·,·,·,·,·,·
COC(=O)c1ccc(OC)c(CSc2nnc(-c3ccc(C)cc3)o2)c1,·,·,·,i,·,·,·,·,·,·,·,·
O=[N+]([O-])c1ccc(O)c(C2=NNC(c3ccccc3F)C2)c1 (stereo not given),28*,-17,i,i,i,i,0.0094,0.034*,0.031,0.025*,0.032*,?
Cc1ccc(C(=O)Cn2nnc(-c3ccccc3-n3cnnn3)n2)cc1,-0.59,3,i,i,i,i,·,·,·,·,·,·
O=C(N/N=C/c1ccccn1)c1cc(-c2ccc(Br)cc2)nc2ccccc12,9.4*,-1,14*,i,i,i,0.011,0.025*,0.035,?,?,?
O=C(NN=C1CCCC1)c1sc2ccccc2c1Cl,11*,-1,i,i,i,i,0.0057,0.023*,0.031,0.022*,?,0.019*
O=C(Nc1ccc(-c2noc(-c3cccs3)n2)cc1)c1cccnc1,-1.2,-1,i,i,i,i,·,·,·,·,·,·
O=C(NC(=S)Nc1cnc2ccccc2c1)c1ccccc1,21*,-8,i,i,i,i,?,0.041*,0.033,0.012*,0.022*,0.015*
C/C(=N/NC(=O)c1cc(-c2ccc(Cl)s2)[nH]n1)c1ccco1,10*,-3,i,i,i,i,0.0077,0.0096*,0.029,0.013*,0.021,?
